Test results taken from ChEMBL document CHEMBL5329171, “First-in-class small molecule inhibitors of ICOS/ICOSL interaction as a novel class of immunomodulators” (RSC Med Chem, 2023).

Legend:
ICOS-ICOSL [1] = molecular target: T1, ICOS-ICOSL (Homo sapiens, UniProt O75144+Q9Y6W8); assay: Inhibition of C-terminal IgG1 Fc region fused human ICOS extracellular domain (1 to 141 residues)/C-terminal polyhistidine tagged human ICOSL extracellular domain (1 to 258 residues) interaction incubated for 1 hr by TR-FRET assay; assay type: protein assay
T1 sequence (O75144 whole entry): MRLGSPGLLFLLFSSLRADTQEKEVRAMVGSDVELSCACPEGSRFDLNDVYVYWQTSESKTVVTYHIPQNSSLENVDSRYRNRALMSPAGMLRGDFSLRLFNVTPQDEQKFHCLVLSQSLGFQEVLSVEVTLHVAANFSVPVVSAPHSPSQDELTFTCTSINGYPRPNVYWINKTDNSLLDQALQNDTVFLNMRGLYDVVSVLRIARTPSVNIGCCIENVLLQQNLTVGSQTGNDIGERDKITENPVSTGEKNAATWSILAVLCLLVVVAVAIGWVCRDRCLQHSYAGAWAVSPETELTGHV
T1 sequence (Q9Y6W8 whole entry): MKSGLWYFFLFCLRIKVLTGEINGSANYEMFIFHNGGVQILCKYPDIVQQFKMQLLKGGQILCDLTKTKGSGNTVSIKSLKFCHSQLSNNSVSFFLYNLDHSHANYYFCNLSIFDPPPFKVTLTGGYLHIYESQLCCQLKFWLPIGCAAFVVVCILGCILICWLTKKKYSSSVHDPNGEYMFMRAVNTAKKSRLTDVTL
In short: (§1)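 Fc-tagged human ICOS and His-tagged ICOSL, 10 nM each final, with Tb cryptate anti-His mAb (1 nM) donor and XL665 anti-human Ab (10 nM) acceptor. Compounds in DMSO (0.1%)/PBS pH 7.4, 1 h at room temperature. Read 665/620 nm ratio ×100 with 340 nm excitation. Percent inhibition scaled 0% (DMSO) to 100% (1 μM anti-ICOS mAb). Triplicate, single run. Single-dose screen at 50 μM final; IC50 from dose–response.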

ICOS-ICOSL [2] = molecular target: T1, ICOS-ICOSL; assay: Inhibition of ICOS (unknown origin)/C-terminal IgG1 FC region fused human ICOSL interaction by ELISA; assay type: protein assay
In short: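 Commercial ICOS/ICOSL ELISA kit, run per manufacturer's protocol. Anti-ICOS antagonist mAb as positive control. Triplicate, single run.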

[3] = molecular target: T2, ICOS-ICOSL (Homo sapiens) (UniProt O75144+Q9Y6W8); assay: Inhibition of C-terminal IgG1 Fc region fused human ICOS extracellular domain (1 to 141 residues)/C-terminal polyhistidine tagged human ICOSL extracellular domain (1 to 258 residues) interaction assessed as reduction in FRET signal at 50 uM incubated for 1 hr by TR-FRET assay relative to control; assay type: protein assay; in short: as §1
[4] = Stability in simulated gastric fluid at pH 1.6; assay type: ADME; conditions: simulated gi fluid
[5] = Metabolic stability in human plasma measured at 120 mins; assay type: ADME, cell-free; conditions: 2 h
[6] = Stability in simulated intestinal fluid at pH 6.5; assay type: ADME; conditions: simulated gi fluid
HEL 299 = assay: Cytotoxicity against human HEL 299 cells; assay type: toxicity, cell-based
[7] = Metabolic stability in rat liver microsomes; assay type: ADME, Microsome
[8] = molecular target: T2, ICOS-ICOSL (Homo sapiens); assay: Inhibition of human ICOS expressed in Jurkat T cells coexpressing TCR/CD3 and NanoLuc luciferase reporter/ICOSL (unknown origin) expressed in CHO-K1 cells interaction assessed as reduction in luminescence; assay type: cell-based; conditions: dose 5-20 µM
In short: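 Commercial blockade kit, run per manufacturer's protocol. ICOS effector Jurkat cells (NanoLuc reporter) co-cultured with ICOSL/CHO-K1 cells carrying a TCR/CD3 activator. Compound tested at 5, 10 and 20 μM; anti-ICOS mAb (100 nM) as positive control. Luminescence compared with untreated control. Triplicate, single run.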

Compound	IC50 (ICOS-ICOSL [1]) [µM]	also measured
O=C(Nc1ccc(Cl)cc1)c1c(O)ccc2c1[nH]c1ccccc12	> 50	–
O=C(Nc1cc(Cl)cc2c1[nH]c1cnccc12)c1ccccc1	> 50	–
COc1cccc(C(=O)Nc2cc(Cl)cc3c2[nH]c2cnccc23)c1	36.7	–
COc1c(Cl)cc2c([nH]c3cnccc32)c1NC(=O)c1cncnc1C	5.65	–
CCOc1ccc(-c2nc(C(=O)Nc3ccccc3Cl)cc3c2[nH]c2ccccc23)cc1OC	> 50	–
COc1c(Cl)cc2c([nH]c3cnccc32)c1NC(=O)c1cccnc1C	12.2	IC50 (ICOS-ICOSL [2]): 10.3 µM; inhibition [3]: > 90%
CC1(C)CN[C@@H](C(=O)Nc2cc(Cl)cc3c2[nH]c2cnccc23)CO1	11.1	–
COc1ccc(C(=O)Nc2cc(Cl)cc3c2[nH]c2cnccc23)cc1	49.3	–
O=C(Nc1cc(Cl)cc2c1[nH]c1cnc(NCc3ccccc3)cc12)c1ccccn1	15.5	–
O=C(Nc1cc(Cl)cc2c1[nH]c1cnccc12)c1cccnc1	13.9	–
O=C(Cc1ccccn1)Nc1cc(Cl)cc2c1[nH]c1cnccc12	37.1	–
O=C(Nc1cc(Cl)cc2c1[nH]c1cnc(NCc3ccccc3)cc12)c1ccncc1	18.4	–
O=C(Nc1cc(Cl)cc2c1[nH]c1cnccc12)c1ccccn1	28.6	–
O=C(Nc1cc(Cl)cc2c1[nH]c1cnccc12)c1ccncc1	31	–
COc1ccccc1C(=O)Nc1cc(Cl)cc2c1[nH]c1cnccc12	43.7	–
O=C(Nc1cc(Cl)cc2c1[nH]c1cnc(NCc3ccccc3)cc12)c1cccnc1	4.68	Stability [4]: Stable; Stability [5]: Stable; Stability [6]: Stable; Activity (HEL 299): Non-Toxic; Stability [7]: Stable; inhibition [8]: Dose-Dependent Effect
O=C(Nc1ccc(Cl)cc1)c1cc2c(cc1O)[nH]c1ccccc12	> 50	–
